pIC50: −log10 of the molar value. “And” between values parts separate entries of the source, which are not always exact repeats. Equal values may be shown once.
How the values were obtained:
Mus musculus [1] = species: Mus musculus; experiment: Effect on the sleeping time of mice before halothane load (control group); type: functional
In short: (§1)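 Groups of 10 mice received compound orally 1 h before testing, at 100 mg/kg unless another dose is noted. Vehicle was 0.5% gum arabic in 0.9% saline, and controls received vehicle alone. Mice were exposed to 4% halothane in air at 2 L/min. Sleeping time ran from loss to recovery of righting reflex (mean ± SE s), expressed as % of control. Two-tailed t-test was used.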

Mus musculus [2] = experiment: Effect on the sleeping time of mice anesthetized with halothane (treated group); type: functional; in short: as §1
Mus musculus [3] = species: Mus musculus; experiment: Effect on recovery time for coma induced in mice by cerebral concussion (control group); type: functional
In short: (§2)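 Groups of 10 mice received compound orally 1 h before head concussion, at 100 mg/kg unless another dose is noted. Vehicle was 0.5% gum arabic in saline, and controls received vehicle alone. The read-out was time to reappearance of the righting reflex (mean ± SE s), expressed as % of control. Two-tailed t-test was used.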

Mus musculus [4] = species: Mus musculus; experiment: Effect on recovery time for coma induced in mice by cerebral concussion (treated group); type: functional; in short: as §2
Mus musculus [5] = experiment: Effect on the time required for recovery from coma induced in mice by cerebral concussion at the dose of 10 mg/kg po; type: functional
In short: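 In the concussion-coma test in mice (n = 10), compound was given orally 1 h before concussion, and antagonists were pre-dosed 15 min to 1 h before the test compound. The read-out was time to recovery of the righting reflex as % of control. Statistics were two-tailed t-test versus control and one-way ANOVA with Dunnett's test versus the treated group.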

Mus musculus [6] = experiment: Effect on Immobility Time in the Forced-Swimming Test in Mice at the dose of 0 mg/kg po; type: functional
In short: (§3)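 Mice, 8 per group. Dosing was oral, either as a single dose 1 h before testing on day 2 or repeated once daily for 4 days. Each mouse swam 6 min in a cylinder with 6 cm of water at 22-23 °C, and immobility was scored over the last 4 min. Results are mean ± SE seconds and % of control, analysed by one-way ANOVA with Dunnett's test.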

Mus musculus [7] = experiment: Effect on Immobility Time in the Forced-Swimming Test in Mice at the dose of 10 mg/kg po; type: functional; in short: as §3
Mus musculus [8] = experiment: Effect on Immobility Time in the Forced-Swimming Test in Mice at the dose of 1 mg/kg po; type: functional; in short: as §3
Mus musculus [9] = experiment: Effect on the sleeping time of mice anesthetized with halothane (treated group) (30 mg/kg); type: functional; in short: as §1
[10] = biological target: T1, Sigma non-opioid intracellular receptor 1 (Rattus norvegicus, UniProt Q9R0C9); experiment: Binding affinity for sigma receptor was evaluated by the inhibitory effect on [3H]DTG to rat whole brain membranes; type: cell membranes
T1 sequence (Q9R0C9 whole entry): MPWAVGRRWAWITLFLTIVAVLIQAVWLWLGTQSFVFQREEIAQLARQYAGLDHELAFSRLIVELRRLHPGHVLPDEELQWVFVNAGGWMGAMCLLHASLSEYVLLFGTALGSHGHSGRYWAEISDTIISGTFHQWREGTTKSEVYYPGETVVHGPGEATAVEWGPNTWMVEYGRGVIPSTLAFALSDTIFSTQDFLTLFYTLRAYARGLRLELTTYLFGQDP
In short: (§4)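 Bound ligand collected by filtration onto PEI-soaked filters and counted by scintillation; nonspecific binding defined with haloperidol. IC50 by nonlinear least-squares fit; mean ± SE of three experiments, or a single experiment where no SE is given.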

[11] = biological target: T1, Sigma non-opioid intracellular receptor 1; experiment: Binding affinity for sigma receptor was evaluated by the inhibitory effect on [3H]DTG to rat whole brain membranes.; type: functional, cell membranes; in short: as §4
Mus musculus [12] = experiment: Effect on Immobility Time in the Forced-Swimming Test in Mice at the dose of 0 mg/kg po for repeated administration; type: functional; in short: as §3
Mus musculus [13] = experiment: Effect on Immobility Time in the Forced-Swimming Test in Mice at the dose of 0 mg/kg po for single administration; type: functional; in short: as §3
Mus musculus [14] = experiment: Effect on Immobility Time in the Forced-Swimming Test in Mice at the dose of 10 mg/kg po for repeated administration; type: functional; in short: as §3
Mus musculus [15] = experiment: Effect on Immobility Time in the Forced-Swimming Test in Mice at the dose of 10 mg/kg po for single administration; type: functional; in short: as §3
Mus musculus [16] = experiment: Effect on Immobility Time in the Forced-Swimming Test in Mice at the dose of 30 mg/kg po for repeated administration; type: functional; in short: as §3
Mus musculus [17] = experiment: Effect on Immobility Time in the Forced-Swimming Test in Mice at the dose of 30 mg/kg po for single administration; type: functional; in short: as §3

CSc1cccc2c1CCC(=O)N2CCCN1CCN(c2cccc(Cl)c2)CC1
Sleeping time (Mus musculus [1]): 363 s | Sleeping time (Mus musculus [2]): 439 s

Cc1ccccc1NC(=N)Nc1ccccc1C
RRT (Mus musculus [3]): 153 s | RRT (Mus musculus [4]): <101 s | RRT (Mus musculus [5]): <81 s and <210 s

COc1ccc2c(c1)CCC(=O)N2CCCN1CCN(c2cccc(Cl)c2)CC1
Sleeping time (Mus musculus [1]): 566 s | Sleeping time (Mus musculus [2]): <770 s

COc1cccc2c1CCC(=O)N2CCCN1CCN(c2cccc(Cl)c2)CC1.CS(=O)(=O)O.O
Time (Mus musculus [6]): 199 s | Sleeping time (Mus musculus [1]): 613 s | RRT (Mus musculus [3]): 165 s | RRT (Mus musculus [4]): <49 s | Time (Mus musculus [7]): <138 s | Time (Mus musculus [8]): <140 s | Sleeping time (Mus musculus [9]): <414 s

COc1cccc2c1CCC(=O)N2CCCN1CCN(c2cccc([N+](=O)[O-])c2)CC1
pIC50 [10]: 6.06 | Sleeping time (Mus musculus [1]): 553 s | RRT (Mus musculus [3]): 141 s | RRT (Mus musculus [4]): <74 s | Sleeping time (Mus musculus [2]): <339 s

COc1cccc2c1CCC(=O)N2CCCN1CCN(c2cccc(C#N)c2)CC1
Sleeping time (Mus musculus [1]): 553 s | Sleeping time (Mus musculus [2]): 465 s

COc1cccc2c1CCC(=O)N2CCCN1CCN(c2cccc(Cl)c2)CC1.Cl
Time (Mus musculus [6]): 115 s | Sleeping time (Mus musculus [1]): 566 s | RRT (Mus musculus [3]): 180 s | RRT (Mus musculus [4]): <36 s | Time (Mus musculus [7]): <61 s | Time (Mus musculus [8]): <56 s | Sleeping time (Mus musculus [2]): <294 s

COc1cccc2c1CCC(=O)N2CCN1CCN(c2cccc(Cl)c2)CC1
Sleeping time (Mus musculus [1]): 498 s | Sleeping time (Mus musculus [2]): 676 s

COc1cccc(N2CCN(CC(=O)NC3c4c(O)c(C)cc(C)c4CC3(C)C)CC2)c1 (stereo unspecified)
pIC50 [10]: < 4.82 | Time (Mus musculus [6]): 120 s | Sleeping time (Mus musculus [1]): 625 s | RRT (Mus musculus [3]): 210 s | RRT (Mus musculus [4]): <54 s | Time (Mus musculus [7]): 123 s | Time (Mus musculus [8]): 119 s | Sleeping time (Mus musculus [2]): <373 s

C[C@@H]1CN(CCCn2c3ccccc3c3ccccc32)C[C@H](C)N1 [RIMCAZOLE]
Sleeping time (Mus musculus [1]): 482 s | RRT (Mus musculus [3]): 131 s | RRT (Mus musculus [4]): 115 s | Sleeping time (Mus musculus [2]): 490 s

COc1cccc2c1CCC(=O)N2CCCN1CCN(c2cc(Cl)cc(Cl)c2)CC1
Sleeping time (Mus musculus [1]): 363 s | RRT (Mus musculus [3]): 133 s | RRT (Mus musculus [4]): 168 s | Sleeping time (Mus musculus [2]): 310 s

CC(C)Oc1cccc2c1CCC(=O)N2CCCN1CCN(c2cccc(Cl)c2)CC1
Sleeping time (Mus musculus [1]): 353 s | Sleeping time (Mus musculus [2]): 304 s

O=c1ccc2ccccc2n1CCCN1CCN(c2cccc(Cl)c2)CC1
pIC50 [10]: 6.21 | Sleeping time (Mus musculus [1]): 616 s | RRT (Mus musculus [3]): 138 s | RRT (Mus musculus [4]): 111 s | Sleeping time (Mus musculus [2]): 704 s

O=C1CCc2c(Cl)cccc2N1CCCN1CCN(c2cccc([N+](=O)[O-])c2)CC1
pIC50 [10]: 6.41 | RRT (Mus musculus [3]): 152 s | RRT (Mus musculus [4]): 110 s

O=C(Oc1ccc2c(c1)CCC(=O)N2CCCN1CCN(c2ccccc2)CC1)c1ccccc1
pIC50 [11]: < 5.00 | Sleeping time (Mus musculus [1]): 561 s | Sleeping time (Mus musculus [2]): <1097 s

COc1cccc2c1N(CCCN1CCN(c3cccc(Cl)c3)CC1)C(=O)CC2
pIC50 [10]: 6.22 | RRT (Mus musculus [3]): 128 s | RRT (Mus musculus [4]): 109 s

CC(C)=CCN1CC[C@@]2(C)c3cc(O)ccc3C[C@@H]1[C@@H]2C
Sleeping time (Mus musculus [1]): 549 s | RRT (Mus musculus [3]): 170 s | RRT (Mus musculus [4]): <72 s | Sleeping time (Mus musculus [2]): <370 s

Nc1cccc2c1CCC(=O)N2CCCN1CCN(c2cccc(Cl)c2)CC1
RRT (Mus musculus [3]): 128 s | RRT (Mus musculus [4]): 129 s

COc1cccc2c1ccc(=O)n2CCCN1CCN(c2cccc(Cl)c2)CC1
pIC50 [10]: 6.01 | RRT (Mus musculus [3]): 122 s | RRT (Mus musculus [4]): 131 s

CN(C)CCCN1c2ccccc2CCc2ccccc21 [IMIPRAMINE]
RRT (Mus musculus [3]): 177 s | RRT (Mus musculus [4]): 290 s | Time (Mus musculus [12]): 178 s | Time (Mus musculus [13]): 198 s | Time (Mus musculus [14]): 122 s | Time (Mus musculus [15]): 158 s | Time (Mus musculus [16]): <109 s | Time (Mus musculus [17]): 160 s

COc1cccc2c1CCC(=O)N2CCCN1CCN(c2cccc(C(F)(F)F)c2)CC1
pIC50 [10]: 6.31 | Sleeping time (Mus musculus [1]): 379 s | RRT (Mus musculus [3]): 134 s | RRT (Mus musculus [4]): <48 s | Sleeping time (Mus musculus [2]): <250 s

NC(=O)[C@@H]1CCCN1C(=O)[C@H](Cc1c[nH]cn1)NC(=O)[C@@H]1CCC(=O)N1 [PROTIRELIN]
Sleeping time (Mus musculus [1]): 663 s | RRT (Mus musculus [3]): 173 s | RRT (Mus musculus [4]): <44 s | Sleeping time (Mus musculus [2]): <377 s

O=c1ccc2ccc(O)cc2n1CCCN1CCN(c2ccc(F)cc2)CC1
pIC50 [10]: 5.88 | Sleeping time (Mus musculus [1]): 561 s | Sleeping time (Mus musculus [2]): 582 s
